The nature of experiment [1]: Displacement of 125I-Ang2 from AT1 receptor in SPF Sprague-Dawley rat vascular smooth muscle cell membranes after 150 mins by gamma counting method. The procedure, abridged: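 Primary aortic VSMCs from SPF Sprague-Dawley rats, obtained by explant culture in DMEM/10% FBS and identified by SM α-actin staining; passages 3–6. Whole cells (10^6/well) incubated with 125I-Ang II (diluted to 0.2 nM) and compound at final 10^-12–10^-6 M, 4 °C for 150 min. Washed, lysed in 0.1 M NaOH, γ-counted. IC50 from nonlinear fit of competition curves.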

Experiment [2] has as its system Rattus norvegicus. The experiment can be described thus: Antihypertensive activity in spontaneous hypertensive rat model assessed as reduction in mean blood pressure at 15 mg/kg, po measured up to 24 hrs. The class given is functional, organism-based. The procedure, abridged: (§1)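 Male SHRs (250 ± 20 g) were randomized, 6 per group. Compound was suspended in 0.5% sodium carboxymethyl cellulose and given orally; vehicle-only negative control. Mean blood pressure was calculated as (SBP − DBP)/3 + DBP from systolic and diastolic readings over the time course. Data are mean ± SD, with p < 0.05 taken as significant.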

Experiment [3] deals with Rattus norvegicus. The experiment is described as follows: Antihypertensive activity in spontaneous hypertensive rat model assessed as reduction in mean blood pressure at 15 mg/kg, po after 3 hrs. The class given is functional. The procedure, abridged: as §1
The test system of experiment [4] is Rattus norvegicus. The experiment can be described thus: Antihypertensive activity in spontaneous hypertensive rat model assessed as reduction in mean blood pressure at 15 mg/kg, po after 12 hrs. The class given is functional, organism-based. In a few lines: as §1

Structures are written as SMILES. Active and inactive are the calls of the source. No cut-off for these calls is given here.

In experiment [1], `CCCCCCC1=NC2(CCCC2)C(=O)N1Cc1ccc2c(ccn2-c2ccccc2-c2nnn[nH]2)c1` returned an IC50 of 6.15 nM and a Ki of 4.67 nM.

Take `CCCC1=NC2(CCCC2)C(=O)N1Cc1ccc2c(ccn2-c2ccccc2-c2nnn[nH]2)c1`: in experiment [1], the IC50 came to 7.04 nM and the Ki is 5.07 nM. Also, in the experiment on Rattus norvegicus [2], the outcome was Active.

For `CCCCC1=NC2(CCCC2)C(=O)N1Cc1cccc2c1ccn2-c1ccccc1-c1nnn[nH]1`, in experiment [1], the IC50 turned out to be 3.05 nM and the inhibition constant Ki stood at 2.21 nM. For the same compound, in the experiment on Rattus norvegicus [3], the Activity is on record as 40.57 mmHg. The result in the experiment on Rattus norvegicus [4] was Active.

Turning to `CCCC1=NC2(CCCC2)C(=O)N1Cc1cccc2c1ccn2-c1ccccc1-c1nnn[nH]1`, in experiment [1], the concentration for half-maximal inhibition (IC50) was determined as 7.75 nM and the inhibition constant (Ki) came to 5.61 nM. Further, the outcome with Rattus norvegicus [2] was Active.

Consider `CCCCCC1=NC2(CCCC2)C(=O)N1Cc1ccc2c(ccn2-c2ccccc2-c2nnn[nH]2)c1`, for which, in experiment [1], the half-inhibitory concentration (IC50) was determined as 5.33 nM and affinity was put at a Ki of 3.42 nM. The result with Rattus norvegicus [2] was Active.

On to `CCCCC1=NC2(CCCC2)C(=O)N1Cc1ccc(-c2ccccc2-c2nnn[nH]2)cc1` [IRBESARTAN], for which, in experiment [1], the 50% inhibitory concentration (IC50) amounted to 1.46 nM and the inhibition constant Ki stood at 1.05 nM. In addition, the result with Rattus norvegicus [2] was Active.

In experiment [1], `CCCCCC1=NC2(CCCC2)C(=O)N1Cc1cccc2c1ccn2-c1ccccc1-c1nnn[nH]1` registered a half-maximal inhibitory concentration (IC50) of 6.15 nM and an inhibition constant (Ki) of 4.67 nM. In addition, the result with Rattus norvegicus [2] was Active.
